Series [1] deals with Plasmodium falciparum. The experiment in a line: Antiplasmodial activity against chloroquine-sensitive asexual blood stage of Plasmodium falciparum NF54 infected in human RBC assessed as reduction in [3H]hypoxanthine incorporation preincubated for 48 hrs followed by [3H]hypoxanthine addition measured after 24 hrs by liquid scintillation counting method. Format: functional, organism-based. An outline of the steps: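 Asexual blood-stage P. falciparum NF54 assay, run as a modified [3H]-hypoxanthine incorporation assay. Values are the mean of n ≥ 2 assays; determinations differing more than 3-fold were excluded. Chloroquine and artesunate served as controls.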

A further series deals with CHO. As to the kind of experiment: Cytotoxicity against CHO cells after 48 hrs by MTT assay. Format: cell-based. The settings on record: Cricetulus griseus. In general terms: Tetrazolium assays rely on reduction of a dye to a coloured formazan, in cell work by metabolically active cells.
The nature of series [2]: Selectivity index, ratio of IC50 for CHO cells to IC50 for chloroquine-sensitive asexual blood stage of Plasmodium falciparum NF54 infected in human RBC. The settings on record: Chinese hamster, read-out: Ratio IC50. Format: toxicity. An outline of the steps:
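Selectivity index taken as the ratio of the CHO-cell IC50 to the P. falciparum NF54 IC50.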

The nature of series [3]: Resistance index, ratio of IC50 for chloroquine-resistant asexual blood stage of Plasmodium falciparum K1 infected in human RBC to IC50 for chloroquine-sensitive asexual blood stage of Plasmodium falciparum NF54 infected in human RBC. Format: functional.
Series [4] deals with Plasmodium falciparum. The experiment in a line: Antiplasmodial activity against chloroquine-resistant asexual blood stage of Plasmodium falciparum K1 infected in human RBC assessed as reduction in [3H]hypoxanthine incorporation preincubated for 48 hrs followed by [3H]hypoxanthine addition measured after 24 hrs by liquid scintillation counting method. Format: functional, organism-based. Summed up: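 Asexual blood-stage P. falciparum K1 (multidrug resistant) screened by modified [3H]-hypoxanthine incorporation assay; IC50 as mean of n ≥ 2 assays, replicates differing above 3-fold excluded; chloroquine and artesunate controls.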

Another series has as its system Hemozoin. As to the kind of experiment: Inhibition of beta hematin formation after 5 hrs by NP40 detergent-based assay.
The test system of series [5] is Plasmodium falciparum. As to the kind of experiment: Antiplasmodial activity against chloroquine-sensitive final late stage of Plasmodium falciparum NF54-Mal8p1.16-GFP-Luc gametocytes after 24 hrs by BacTiter-Glo assay. Format: functional, organism-based. The settings on record: NF54, 24 h. Summed up:
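Late-stage PfNF54 gametocytes produced in vitro; gametocytocidal IC50 via luciferase reporter and ATP bioluminescence platforms; n=3 independent biological replicates in technical triplicates, ± S.E.M.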

Results on 52 compounds are retold here after ChEMBL document CHEMBL4371072, “Structure-Activity Relationship Studies and Plasmodium Life Cycle Profiling Identifies Pan-Active N-Aryl-3-trifluoromethyl Pyrido[1,2- a]benzimidazoles Which Are Efficacious in an in Vivo Mouse Model of Malaria” (J Med Chem, 2019).

Take `N#Cc1c(C(F)(F)F)cc(Nc2ccccc2)n2c1nc1ccccc12`: the IC50 – broadly, the point on the concentration scale where inhibition reaches its midpoint – with Plasmodium falciparum [1] is greater than 2.83 µM.
As for `CN(C)c1ccc(CNc2cc(C(F)(F)F)c(C#N)c3nc4ccccc4n23)cc1`, the IC50 in the series on Plasmodium falciparum [1] was 2.98 µM.
Turning to `N#Cc1c(C(F)(F)F)cc(NCc2ccccn2)n2c1nc1ccccc12`, the IC50 was greater than 272 µM with CHO, 1.16 µM in the series with Plasmodium falciparum [1], 1.64 µM in the series on Plasmodium falciparum [4] and greater than 100 µM with Hemozoin. The selectivity ratio in series [2] was greater than 234. In addition, the Ratio IC50 in series [3] was 1.41.
Regarding `N#Cc1c(C(F)(F)F)cc(Nc2ccnc(F)c2)n2c1nc1ccccc12`, in the series on Plasmodium falciparum [1], the half-inhibitory concentration (IC50) is greater than 2.52 µM.
Same read-out and setting: then `CN(Cc1ccccn1)c1cc(C(F)(F)F)c(C#N)c2nc3ccccc3n12`, with greater than 2.72 µM; and `CC(C)c1ccc(CNc2cc(C(F)(F)F)c(C#N)c3nc4ccccc4n23)cc1`, with 2.4 µM.
Consider `CNC(=O)c1ccc(Nc2cc(C(F)(F)F)c(C#N)c3nc4ccccc4n23)cc1`, for which the IC50 with Plasmodium falciparum [1] was greater than 10 µM.
On to `NC(=O)c1c(C(F)(F)F)cc(NCc2ccccn2)n2c1nc1ccccc12`, for which the IC50 in the series on Plasmodium falciparum [1] and in the series on Plasmodium falciparum [4] was greater than 10 µM each time.
As to `N#Cc1c(C(F)(F)F)cc(NCc2ccc(S(N)(=O)=O)cc2)n2c1nc1ccccc12`, the IC50 with Plasmodium falciparum [1] was determined as 10.2 µM.
The same measure, in the same setting: then `N#Cc1c(C(F)(F)F)cc(NCc2cccnc2)n2c1nc1ccccc12`, with greater than 2.72 µM.
As to `N#Cc1c(C(F)(F)F)cc(Nc2ccc(CN3CCOCC3)cc2)n2c1nc1ccccc12`, the values for the IC50 with Plasmodium falciparum [1] and in the series with Hemozoin were greater than 2.21 µM and 50 µM, respectively.
Regarding `CN(C)c1ccc2nc3ccc(N(C)C)cc3[s+]c2c1` [METHYLENE BLUE ANHYDROUS], the IC50 in the series with Plasmodium falciparum [5] is 0.9 µM.
Consider `Cc1ccc(Nc2cc(C(F)(F)F)c(C#N)c3nc4ccccc4n23)cc1`, for which, in the series with Plasmodium falciparum [1], the IC50 was found to be 2.14 µM.
Consider `N#Cc1c(C(F)(F)F)cc(Nc2ccc(OC(F)(F)F)cc2)n2c1nc1cc(Cl)c(Cl)cc12`, for which the values for the IC50 with Plasmodium falciparum [1] and in the series with Hemozoin were greater than 1.97 µM and 32 µM, respectively.
In the case of `N#Cc1c(C(F)(F)F)cc(NCc2ncccn2)n2c1nc1ccccc12`, the IC50 in the series on Plasmodium falciparum [1] came to 4.8 µM.
In the case of `N#Cc1c(C(F)(F)F)cc(NCc2ccc(F)cc2)n2c1nc1cc(Cl)cc(Cl)c12`, the IC50 in the series on Plasmodium falciparum [5] turned out to be 0.74 µM; with CHO, 1.66 µM; in the series with Plasmodium falciparum [1], 0.31 µM; in the series on Plasmodium falciparum [4], 0.21 µM.
In the case of `COC(=O)c1ccc(Nc2cc(C(F)(F)F)c(C#N)c3nc4ccccc4n23)cc1`, the IC50 in the series with Plasmodium falciparum [1] came to 1.59 µM.
On to `CS(=O)(=O)c1ccc(Nc2cc(C(F)(F)F)c(C#N)c3nc4ccccc4n23)cc1`, for which the IC50 in the series on Plasmodium falciparum [1] was greater than 2.32 µM.
As to `N#Cc1c(C(F)(F)F)cc(Nc2ccccc2OC(F)(F)F)n2c1nc1ccccc12`, in series [3], the Ratio IC50 worked out at 0.71. The IC50 in the series on Plasmodium falciparum [1] was 0.87 µM; in the series with Plasmodium falciparum [4] it was 0.62 µM.
Consider `CCCOc1ccc(Nc2cc(C(F)(F)F)c(C#N)c3nc4ccccc4n23)cc1`, for which, in the series with Plasmodium falciparum [1], the IC50 was 1.16 µM.
Same read-out and setting: with `COC(=O)c1c(C(F)(F)F)cc(Nc2ccc(OC(F)(F)F)cc2)n2c1nc1ccccc12` the figure was 5.52 µM.
On to `COc1ccc(CNc2cc(C(F)(F)F)c(C#N)c3nc4ccccc4n23)cc1`, for which the IC50 in the series on Plasmodium falciparum [1] came to 3.18 µM.
Regarding `N#Cc1c(C(F)(F)F)cc(N2CCNCC2)n2c1nc1ccccc12`, in the series with Plasmodium falciparum [1], the IC50 came to 10 µM.
For the compound `CN(C)c1ccc(Nc2cc(C(F)(F)F)c(C#N)c3nc4ccccc4n23)cc1`, the IC50 in the series on Plasmodium falciparum [1] was found to be 5.62 µM.
For `CNC(=O)c1ccc(CNc2cc(C(F)(F)F)c(C#N)c3nc4ccccc4n23)cc1`, the IC50 in the series with Plasmodium falciparum [1] was greater than 2.36 µM.
With `Cc1csc(Nc2cc(C(F)(F)F)c(C#N)c3nc4ccccc4n23)n1`, the IC50 in the series on Plasmodium falciparum [1] was greater than 2.82 µM.
On the same count and under the same terms, then `CN(C)C(=O)c1ccc(CNc2cc(C(F)(F)F)c(C#N)c3nc4ccccc4n23)cc1`, with greater than 2.28 µM; and `N#Cc1ccc(Nc2cc(C(F)(F)F)c(C#N)c3nc4ccccc4n23)cc1`, with 2.36 µM.
On to `CC(Nc1cc(C(F)(F)F)c(C#N)c2nc3ccccc3n12)c1ccc(S(C)(=O)=O)cc1` (stereo not drawn), for which the IC50 in the series on Plasmodium falciparum [1] was greater than 2.68 µM; in the series on Hemozoin, greater than 100 µM.
On to `N#Cc1c(C(F)(F)F)cc(NCc2ccccc2)n2c1nc1ccccc12`, for which the 50% inhibitory concentration (IC50) in the series on Plasmodium falciparum [1] came to 6.11 µM.
`N#Cc1c(C(F)(F)F)cc(NS(=O)(=O)c2ccccn2)n2c1nc1cc(Cl)c(Cl)cc12`: the IC50 is greater than 6 µM in the series with Plasmodium falciparum [1] and greater than 100 µM in the series on Hemozoin.
For the compound `N#Cc1c(C(F)(F)F)cc(Nc2cnccn2)n2c1nc1ccccc12`, in the series on Plasmodium falciparum [1], the IC50 is 4.42 µM.
As to `C[C@H]1[C@H](OC(=O)CCC(=O)O)O[C@@H]2O[C@@]3(C)CC[C@H]4[C@H](C)CC[C@@H]1[C@@]24OO3` [ARTESUNATE], the values for the IC50 with Plasmodium falciparum [1] and with Plasmodium falciparum [4] were 0.004 µM and 0.003 µM, respectively.
On to `NC(=O)c1c(C(F)(F)F)cc(NCc2ccc(F)cc2)n2c1nc1ccccc12`, for which the IC50 with Plasmodium falciparum [1] is greater than 6 µM.
`CS(=O)(=O)c1ccc(CNc2cc(C(F)(F)F)c(C#N)c3nc4cc(Cl)c(Cl)cc4n23)cc1`: the Ratio IC50 in series [3] stood at 1.05. In addition, the IC50 in the series with Plasmodium falciparum [1] is 5.34 µM; in the series with Plasmodium falciparum [4] it was 5.61 µM; with Hemozoin, greater than 100 µM.
Consider `N#Cc1c(C(F)(F)F)cc(N2CCNCC2)n2c1nc1cc(Cl)c(Cl)cc12`, for which the IC50 in the series on Plasmodium falciparum [1] is 8.11 µM.
Consider `Cc1ccc(CNc2cc(C(F)(F)F)c(C#N)c3nc4ccccc4n23)cc1`, for which the IC50 with CHO amounted to 25 µM; in the series with Plasmodium falciparum [1] it was 1.49 µM. The selectivity ratio in series [2] came out at 17.
`N#Cc1c(C(F)(F)F)cc(NCc2cnccn2)n2c1nc1ccccc12`: the half-inhibitory concentration (IC50) in the series on Plasmodium falciparum [1] worked out at 2.6 µM.
Still for that read-out and setting: then `COc1ncnc(Nc2cc(C(F)(F)F)c(C#N)c3nc4ccccc4n23)c1OC`, with greater than 2.82 µM.
Turning to `N#Cc1c(C(F)(F)F)cc(NCc2ccncc2)n2c1nc1ccccc12`, in the series on Plasmodium falciparum [1], the IC50 was greater than 2.72 µM.
Take `FC(F)(F)Oc1ccc(Nc2cc(C(F)(F)F)cc3nc4ccccc4n23)cc1`: the Ratio IC50 in series [3] amounted to 0.79. The results for the IC50 in the series with Plasmodium falciparum [1] and in the series with Plasmodium falciparum [4] were 4.24 µM and 3.36 µM, respectively.
In the case of `CC(C)c1ccc(Nc2cc(C(F)(F)F)c(C#N)c3nc4ccccc4n23)cc1`, the IC50 in the series on Plasmodium falciparum [1] stood at 1.01 µM.
On to `N#Cc1c(C(F)(F)F)cc(NS(=O)(=O)c2ccc(OC(F)(F)F)cc2)n2c1nc1cc(Cl)c(Cl)cc12`, for which the Ratio IC50 in series [3] came out at 0.87. The IC50 with Plasmodium falciparum [1] turned out to be 6.73 µM; in the series with Plasmodium falciparum [4], 5.85 µM; in the series on Hemozoin, 78 µM.
As for `N#Cc1c(C(F)(F)F)cc(Nc2ncccn2)n2c1nc1ccccc12`, in the series on Plasmodium falciparum [1], the IC50 was greater than 2.69 µM.
The same measure, in the same setting: then `N#Cc1ccc(S(=O)(=O)Nc2cc(C(F)(F)F)c(C#N)c3nc4cc(Cl)c(Cl)cc4n23)cc1`, with 5.64 µM.
`N#Cc1c(C(F)(F)F)cc(Nc2cccc(OC(F)(F)F)c2)n2c1nc1ccccc12`: the Ratio IC50 in series [3] came to 0.58. In addition, the IC50 in the series with Plasmodium falciparum [1] worked out at 0.39 µM; with Plasmodium falciparum [4] it was 0.23 µM.
On to `CN(C)C(=O)c1ccc(Nc2cc(C(F)(F)F)c(C#N)c3nc4ccccc4n23)cc1`, for which the IC50 in the series with Plasmodium falciparum [1] is greater than 2.36 µM.
Consider `CC(Nc1cc(C(F)(F)F)c(C#N)c2nc3cc(Cl)c(Cl)cc3n12)c1ccc(S(C)(=O)=O)cc1` (stereo not drawn), for which the IC50 was found to be 4.97 µM in the series on Plasmodium falciparum [1] and 32 µM in the series on Hemozoin.
`NC(=O)c1c(C(F)(F)F)cc(NCc2ccc(OC(F)(F)F)cc2)n2c1nc1ccccc12`: the Ratio IC50 in series [3] was 1.47. Further, the IC50 in the series on Plasmodium falciparum [1] came to 5.16 µM; in the series with Plasmodium falciparum [4], 7.59 µM.
As to `COc1ccc(Nc2cc(C(F)(F)F)c(C#N)c3nc4ccccc4n23)cc1`, the IC50 in the series with Plasmodium falciparum [1] worked out at 2.26 µM.
Consider `CS(=O)(=O)c1ccc(CNc2cc(C(F)(F)F)c(C#N)c3nc4ccccc4n23)cc1`, for which the IC50 in the series with Plasmodium falciparum [1] was found to be 12.6 µM.
For the compound `N#Cc1c(C(F)(F)F)cc(NCc2ccc(O)cc2)n2c1nc1ccccc12`, in the series with Plasmodium falciparum [1], the IC50 is 8.74 µM.
